# Assay results of several laboratories.
# Lines come from different studies, so protocols differ.
# Integrin alpha-V/beta-3: Integrin alpha-V/beta-3 (Homo sapiens, UniProt P05106+P06756)
# PTPN1: Tyrosine-protein phosphatase non-receptor type 1 (PTPN1, Homo sapiens, UniProt P18031)
# Acetylcholinesterase: Acetylcholinesterase (Bos taurus, UniProt P23795)
# LDHA: L-lactate dehydrogenase A chain (LDHA, Homo sapiens, UniProt P00338)
# MAOA: Amine oxidase [flavin-containing] A (MAOA, Homo sapiens, UniProt P21397)
# GSR: Glutathione reductase, mitochondrial (GSR, Homo sapiens, UniProt P00390)
Structure (SMILES),target,observed,mode,method,pH,IC50
CC[C@H](C)[C@@H]([C@@H](CC(=O)N1CCC[C@H]1[C@H](OC)[C@@H](C)C(=O)N[C@@H](Cc1ccccc1)C(=O)O)OC)N(C)C(=O)[C@@H](NC(=O)[C@H](C(C)C)N(C)C(=O)CCc1cn(CCOCCOCCOCCOCC(=O)NCc2ccc(CN3C(=O)[C@H]4CC(=O)N[C@H](C(=O)O)CC(=O)NCC(=O)N[C@@H](CCCNC(=N)N)C(=O)NC[C@H]3C(=O)N4)cc2)nn1)C(C)C,Integrin alpha-V/beta-3,ligand displacement,,,,0.0107 µM
CNC(=O)C(Cc1ccc(C(F)(F)[P-](F)(F)(F)(F)F)cc1)NC(C)=O (centres unmarked),PTPN1,enzyme activity,inhibitor,,,872 µM
COc1cc2c3cc1Oc1cc(ccc1O)C[C@@H]1c4c(cc(OC)c(O)c4Oc4ccc(cc4)C[C@@H]3N(C)CC2)CC[N+]1(C)C,Acetylcholinesterase,enzyme activity,inhibitor,Ellman,,54.4 µM
COc1c(O[C@@H]2O[C@H](CO)[C@@H](O)[C@H](O)[C@H]2O[C@@H]2O[C@H](CO)[C@@H](O)[C@H](O)[C@H]2O)cc2oc(-c3ccc(O)cc3)cc(=O)c2c1O,LDHA,enzyme activity,inhibitor,,pH 7.4,> 500 µM
CCOP(=O)(OCC)Oc1ccc2c(C)c(Cl)c(=O)oc2c1,Acetylcholinesterase,enzyme activity,inhibitor,Ellman,,1.04 µM
C#CCNc1nc(NCCCCC2CCN(Cc3ccccc3)CC2)c(C#N)cc1C#N,MAOA,enzyme activity,inhibitor,fluorescence,,53.3 µM
CN(C)CCCN1c2ccccc2Sc2ccccc21,"Histamine H2 receptor (HRH2, Homo sapiens, UniProt P25021)",ligand displacement,,radioligand,,0.11 µM
CC[C@H](C)[C@@H]([C@@H](CC(=O)N1CCC[C@H]1[C@H](OC)[C@@H](C)C(=O)N[C@H](C)[C@@H](O)c1ccccc1)OC)N(C)C(=O)[C@@H](NC(=O)[C@H](C(C)C)N(C)C(=O)CCc1cn(CCOCCOCCOCCOCC(=O)NCc2ccc(CN3C(=O)[C@H]4CC(=O)N[C@H](C(=O)O)CC(=O)NCC(=O)N[C@@H](CCCNC(=N)N)C(=O)NC[C@H]3C(=O)N4)cc2)nn1)C(C)C,Integrin alpha-V/beta-3,ligand displacement,,,,0.0145 µM
Nc1ncnc2c1ncn2[C@@H]1O[C@H](COP(=O)(O)OP(=O)(O)OP(=O)(O)O)[C@@H](O)[C@H]1O,"Nucleotide-binding oligomerization domain-containing protein 1 (NOD1, Homo sapiens, UniProt Q9Y239)",ligand displacement,,FP,,~0.015 µM
COc1cc(Nc2ncc(F)c(Nc3ccc4c(n3)NC(=O)C(C)(C)O4)n2)cc(OC)c1OC,"Cathepsin S (CTSS, Homo sapiens, UniProt P25774)",enzyme activity,inhibitor,,,12.6 µM
CC(=O)OC[C@H]1O[C@@H](O[C@H]2[C@H](Oc3cc(O)c4c(=O)cc(-c5ccc(O)c(O)c5)oc4c3)O[C@H](CO)[C@@H](O)[C@@H]2O)[C@H](O)[C@@H](O)[C@@H]1O,LDHA,enzyme activity,inhibitor,,pH 7.4,445 µM
CC[n+]1c(-c2ccccc2)c2cc(N)ccc2c2ccc(N)cc21,Acetylcholinesterase,enzyme activity,inhibitor,Ellman,,32.3 µM
O=c1c2ccccc2[se]n1-c1ccccc1,GSR,enzyme activity,inhibitor,absorbance,,21.5 µM
NC(Cc1ccc(C(=O)[P-](F)(F)(F)(F)F)cc1)C(=O)O (centres unmarked),PTPN1,enzyme activity,inhibitor,,,104 µM
CC(=O)N[C@@H](CS)C(=O)O,"Angiotensin-converting enzyme 2 (ACE2, Homo sapiens, UniProt Q9BYF1)",enzyme activity,inhibitor,fluorescence,,173 µM
COc1ccc(/C=C/C(=O)N2CCN(Cc3ccccc3)CC2)cc1OC,MAOA,enzyme activity,inhibitor,fluorescence,,63.2 µM
NC(=O)c1cccc(-c2cc(OC(=O)NC3CCCCC3)ccc2O)c1,"Monoglyceride lipase (Rattus norvegicus, UniProt Q8R431)",enzyme activity,inhibitor,,,> 100 µM
CCC(CC)CSc1ccccc1OC(=O)NC,Acetylcholinesterase,enzyme activity,inhibitor,Ellman,,5.07 µM
CCCCc1ccc(NS(=O)(=O)c2ccc3c4c(cccc24)C(=O)N3)cc1,PTPN1,enzyme activity,inhibitor,,,59.4 µM
CNC1CC(c2ccc(Cl)c(Cl)c2)c2ccccc21 (centres unmarked),GSR,enzyme activity,inhibitor,absorbance,,> 100 µM
